In ChEMBL document CHEMBL2046427, “Nonhematotoxic naphthalene diimide modified by polyamine: synthesis and biological evaluation” (J Med Chem, 2012):
Calls of active or inactive are those of the source. No cut-off for these calls is given here.

How the values were obtained:
HepG2 [1] = assay: Cytotoxicity against human HepG2 cells after 48 hrs by MTT assay; type: functional, cell-based; conditions: HepG2, 48 h
How it was run: (§1)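 MTT conversion assay at 37 °C, 5% CO₂. […] Inhibition relative to untreated cells as 100%; IC50 by linear regression, mean of three independent experiments.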

MDA-MB-231 = assay: Cytotoxicity against human MDA-MB-231 cells after 48 hrs by MTT assay; type: functional, cell-based; conditions: MDA-MB-231, 48 h; how it was run: as §1
K562 = assay: Cytotoxicity against human K562 cells after 48 hrs by MTT assay; type: functional, cell-based; conditions: K562, 48 h; how it was run: as §1
HCT-116 = assay: Cytotoxicity against human HCT116 cells after 48 hrs by MTT assay; type: functional, cell-based; conditions: HCT-116, 48 h; how it was run: as §1
HepG2 [2] = assay: Cytotoxicity against human HepG2 cells assessed as cell nuclear shrinkage after 48 hrs by Hoechst 33342-based fluorescence-based high-content screening assay; type: functional
How it was run: (§2)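 HepG2 seeded 5 × 10³/well; after 12 h treated at 1, 5, 10, 15 and 30 μM for 48 h. Multiparameter cytotoxicity kit staining imaged by high-content screening: Hoechst 33342 for nuclear morphology, permeability dye (green nuclei) for membrane integrity, mitochondrial potential dye, and a weak-base dye for lysosomal mass/pH.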

HepG2 [3] = assay: Cytotoxicity against human HepG2 cells assessed as mitochondrial permeability augmentation after 48 hrs by fluorescence-based high-content screening assay; type: functional, cell-based; how it was run: as §2
HepG2 [4] = assay: Cytotoxicity against human HepG2 cells assessed as decrease in mitochondrial membrane potential after 48 hrs by fluorescence-based high-content screening assay; type: functional, cell-based; how it was run: as §2
HepG2 [5] = assay: Cytotoxicity against human HepG2 cells assessed as acruement in lysosomal mass/pH after 48 hrs by fluorescence-based high-content screening assay; type: functional, cell-based; how it was run: as §2
H22 [6] = assay: Antitumor activity against mouse H22 cells xenografted in Kunming mouse assessed as tumor growth inhibition at 5 mg/kg, iv administered on day 8 post-tumor injection for 7 days measured on day 16 relative to vehicle treated control; type: functional; conditions: read-out: GI
How it was run: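 Male Kunming mice, 5 weeks, 18−22 g, injected sc with 2 × 10⁶ H22 cells. From day 8, randomized groups got caudal vein injection (0.2 or 5 mg/kg, or physiologic saline) for 7 consecutive days. On day 16 tumours excised and weighed; inhibitory rate (%) = [(A − B)/A] × 100 using mean tumour weights of control (A) and treated (B). Tumours formalin-fixed, H&E-stained.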

H22 [7] = assay: Antitumor activity against mouse H22 cells xenografted in Kunming mouse assessed as decrease in cell survival at 5 mg/kg, iv administered on day 8 post-tumor injection for 7 days measured on day 16 relative to vehicle treated control; type: functional, organism-based; parameters: dose 5 mg/kg
H22 [8] = assay: Antitumor activity against mouse H22 cells xenografted in Kunming mouse assessed as median survival time at 5 […], iv administered 24 hrs post-tumor injection for 7 days (reference value: 12.7 +/- 2.5 days); type: functional
How it was run: (§3)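 Kunming mice bearing H22 cells; iv (caudal vein) dosing or physiologic saline control started 24 h after inoculation and given for 7 consecutive days. Median survival time recorded per group; activity judged as increase in lifespan versus saline control.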

H22 [9] = assay: Antitumor activity against mouse H22 cells xenografted in Kunming mouse assessed as median survival time at 5 […], iv administered 24 hrs post-tumor injection for 7 days relative to vehicle treated control; type: functional; how it was run: as §3
H22 [10] = assay: Antimetastatic activity against mouse H22 cells xenografted in Kunming mouse assessed as decrease in lung metastases nodus number at 5 mg/kg, iv administered on day 11 post-tumor injection for 7 days measured on day 18 by hematoxylin and eosin staining relative to vehicle treated control; type: functional, organism-based; parameters: dose 5 mg/kg
H22 [11] = assay: Antimetastatic activity against mouse H22 cells xenografted in Kunming mouse assessed as decrease in lung metastasis focuses number at 5 mg/kg, iv administered on day 11 post-tumor injection for 7 days measured on day 18 by hematoxylin and eosin staining relative to vehicle treated control; type: functional, organism-based; parameters: dose 5 mg/kg
H22 [12] = assay: Antimetastatic activity against mouse H22 cells xenografted in Kunming mouse assessed as tumor weight at 5 mg/kg, iv administered on day 11 post-tumor injection for 7 days measured on day 18 (reference value: 0.34 +/- 0.15 g); type: functional
Mus musculus [13] = assay: Toxicity in mouse H22 cells bearing Kunming mouse assessed as weight loss at 5 mg/kg, iv administered for 7 days measured on day 8 relative to vehicle treated control; type: organism-based; parameters: dose 5 mg/kg, route intravenous; conditions: in vivo, 168 h
How it was run: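 Body weight monitored in tumour-bearing mice during 7 consecutive days of iv dosing (10 per group), as a sign of dose-limiting toxicity versus saline-treated controls; mice killed on day 8.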

Mus musculus [14] = assay: Toxicity in mouse H22 cells bearing Kunming mouse assessed as decrease in platelet number at 5 mg/kg, iv administered for 7 days measured on day 8 relative to vehicle treated control; type: organism-based; parameters: dose 5 mg/kg, route intravenous; conditions: in vivo, 168 h
How it was run: (§4)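 Tumour-bearing mice (10 per group) dosed iv for 7 consecutive days; killed on day 8. Blood and bone marrow collected; platelet, RBC, WBC and bone marrow cell counts determined with a Coulter counter. Mean SD versus saline control; Student's t test or ANOVA with q test.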

Mus musculus [15] = assay: Toxicity in mouse H22 cells bearing Kunming mouse assessed as decrease in red blood cells number at 5 mg/kg, iv administered for 7 days measured on day 8 relative to vehicle treated control; type: organism-based; parameters: dose 5 mg/kg, route intravenous; conditions: in vivo, 168 h; how it was run: as §4
Mus musculus [16] = assay: Toxicity in mouse H22 cells bearing Kunming mouse assessed as decrease in white blood cells number at 5 mg/kg, iv administered for 7 days measured on day 8 relative to vehicle treated control; type: organism-based; parameters: dose 5 mg/kg, route intravenous; conditions: in vivo, 168 h; how it was run: as §4
Mus musculus [17] = assay: Hematotoxicity in mouse H22 cells bearing Kunming mouse assessed as decrease in bone marrow cell numbers at 5 mg/kg, iv administered for 7 days measured on day 8 relative to vehicle treated control; type: organism-based; parameters: dose 5 mg/kg, route intravenous; conditions: in vivo, 168 h; how it was run: as §4
Mus musculus [18] = assay: Toxicity in mouse H22 cells bearing Kunming mouse assessed as change in spleen index number at 5 mg/kg, iv administered for 7 days measured on day 8 relative to vehicle treated control; type: organism-based; parameters: dose 5 mg/kg, route intravenous; conditions: in vivo, 168 h
How it was run: (§5)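 Tumour-bearing mice (10 per group) dosed iv for 7 consecutive days, killed on day 8; spleen and thymus removed and weighed. Organ index (%) = (organ weight/body weight) × 100, compared with saline-treated controls.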

Mus musculus [19] = assay: Toxicity in mouse H22 cells bearing Kunming mouse assessed as change in thymus index number at 5 mg/kg, iv administered for 7 days measured on day 8 relative to vehicle treated control; type: organism-based; parameters: dose 5 mg/kg, route intravenous; conditions: in vivo, 168 h; how it was run: as §5
Mus musculus [20] = assay: Toxicity in mouse H22 cells bearing Kunming mouse assessed pathological changes in spleen at 5 mg/kg, iv administered for 7 days measured on day 8 by hematoxylin and eosin staining relative to vehicle treated control; type: organism-based; parameters: dose 5 mg/kg, route intravenous; conditions: in vivo, 168 h
How it was run: (§6)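 Tumour-bearing mice dosed iv for 7 consecutive days, killed on day 8; heart, liver, kidney, brain, lung and spleen removed, fixed in 10% formaldehyde 24 h, paraffin-embedded, sectioned and H&E stained for histopathological change versus saline controls.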

Mus musculus [21] = assay: Toxicity in mouse H22 cells bearing Kunming mouse assessed pathological changes in heart at 5 mg/kg, iv administered for 7 days measured on day 8 by hematoxylin and eosin staining relative to vehicle treated control; type: organism-based; parameters: dose 5 mg/kg, route intravenous; conditions: in vivo, 168 h; how it was run: as §6
Mus musculus [22] = assay: Toxicity in mouse H22 cells bearing Kunming mouse assessed pathological changes in liver at 5 mg/kg, iv administered for 7 days measured on day 8 by hematoxylin and eosin staining relative to vehicle treated control; type: organism-based; parameters: dose 5 mg/kg, route intravenous; conditions: in vivo, 168 h; how it was run: as §6
Mus musculus [23] = assay: Toxicity in mouse H22 cells bearing Kunming mouse assessed pathological changes in lung at 5 mg/kg, iv administered for 7 days measured on day 8 by hematoxylin and eosin staining relative to vehicle treated control; type: organism-based; parameters: dose 5 mg/kg, route intravenous; conditions: in vivo, 168 h; how it was run: as §6
Mus musculus [24] = assay: Toxicity in mouse H22 cells bearing Kunming mouse assessed pathological changes in kidney at 5 mg/kg, iv administered for 7 days measured on day 8 by hematoxylin and eosin staining relative to vehicle treated control; type: organism-based; parameters: dose 5 mg/kg, route intravenous; conditions: in vivo, 168 h; how it was run: as §6
Mus musculus [25] = assay: Toxicity in mouse H22 cells bearing Kunming mouse assessed pathological changes in brain at 5 mg/kg, iv administered for 7 days measured on day 8 by hematoxylin and eosin staining relative to vehicle treated control; type: organism-based; parameters: dose 5 mg/kg, route intravenous; conditions: in vivo, 168 h; how it was run: as §6

NCCCCNCCCCNCCCCN1C(=O)c2ccc3c4c(ccc(c24)C1=O)C(=O)N(CCCCNCCCCNCCCCN)C3=O
IC50 (HepG2 [1]): > 50 µM
IC50 (MDA-MB-231): > 50 µM
IC50 (K562): 28 µM

NCCCNCCCNCCCN1C(=O)c2ccc3c4c(ccc(c24)C1=O)C(=O)N(CCCNCCCNCCCN)C3=O
IC50 (HepG2 [1]): 48.5 µM
IC50 (MDA-MB-231): 18 µM
IC50 (K562): 21.2 µM

NCCCNCCCNCCCN1C(=O)c2ccc(-c3ccc4c(c3)C(=O)N(CCCNCCCNCCCN)C4=O)cc2C1=O
IC50 (HepG2 [1]): > 50 µM
IC50 (MDA-MB-231): > 50 µM
IC50 (HCT-116): > 50 µM

CN(C)CCN1C(=O)c2cccc3cc(N)cc(c23)C1=O [AMONAFIDE]
IC50 (HepG2 [1]): 36 µM
IC50 (MDA-MB-231): 42 µM
IC50 (K562): 31.7 µM
IC50 (HCT-116): 32 µM
Activity (HepG2 [2]): Dose-dependent effect
Activity (HepG2 [3]): Dose-dependent effect
Activity (HepG2 [4]): Dose-dependent effect
Activity (HepG2 [5]): Dose-dependent effect
inhibition in vivo at 5 mg/kg (H22 [6]): 44.7%
Activity (H22 [7]): Active
MST (H22 [8]): 18.9 days
Ratio (H22 [9]): 1.5
Activity (H22 [10]): Active
Activity (H22 [11]): Active
Activity (H22 [12]): 0.29 g
Activity (Mus musculus [13]): Toxic
Activity (Mus musculus [14]): Toxic
Activity (Mus musculus [15]): Toxic
Activity (Mus musculus [16]): Toxic
Activity (Mus musculus [17]): Toxic
Activity (Mus musculus [18]): Toxic
Activity (Mus musculus [19]): Toxic
Activity (Mus musculus [20]): Non-toxic
Activity (Mus musculus [21]): Non-toxic
Activity (Mus musculus [22]): Non-toxic
Activity (Mus musculus [23]): Non-toxic
Activity (Mus musculus [24]): Non-toxic
Activity (Mus musculus [25]): Non-toxic

NCCCNCCCCNCCCN1C(=O)c2cccc3c(-c4ccccc4)ccc(c23)C1=O
IC50 (HepG2 [1]): 15.8 µM
IC50 (MDA-MB-231): 14.5 µM
IC50 (K562): 14.2 µM

NCCCCNCCCCN1C(=O)c2cccc3c(-c4ccccc4)ccc(c23)C1=O
IC50 (HepG2 [1]): 17.1 µM
IC50 (MDA-MB-231): 19.2 µM
IC50 (K562): 14.4 µM

CN(C)CCN1C(=O)c2cccc3c(-c4ccccc4)ccc(c23)C1=O
IC50 (HepG2 [1]): 37 µM
IC50 (MDA-MB-231): 39.2 µM
IC50 (K562): > 50 µM
Activity (HepG2 [2]): Dose-dependent effect
Activity (HepG2 [3]): Dose-dependent effect
Activity (HepG2 [4]): Dose-dependent effect
Activity (HepG2 [5]): Dose-dependent effect
